Laboratory results published in ChEMBL document CHEMBL1157506, “Synthesis and pharmacological characterization of chiral pyrrolidinylfuran derivatives: the discovery of new functionally selective muscarinic agonists” (J Med Chem, 2008).

Key:
[1] = Antagonist activity at muscarinic M1/M4 receptor in guinea pig lung assessed as effect on tissue contraction; type: functional, Cavia porcellus
[2] = target: T1, Muscarinic acetylcholine receptor M5 (Homo sapiens, UniProt P08912); experiment: Displacement of [3H]NMS from human muscarinic M5 receptor expressed in CHO cells by liquid scintillation counter; type: cell-based
T1 sequence (P08912 whole entry): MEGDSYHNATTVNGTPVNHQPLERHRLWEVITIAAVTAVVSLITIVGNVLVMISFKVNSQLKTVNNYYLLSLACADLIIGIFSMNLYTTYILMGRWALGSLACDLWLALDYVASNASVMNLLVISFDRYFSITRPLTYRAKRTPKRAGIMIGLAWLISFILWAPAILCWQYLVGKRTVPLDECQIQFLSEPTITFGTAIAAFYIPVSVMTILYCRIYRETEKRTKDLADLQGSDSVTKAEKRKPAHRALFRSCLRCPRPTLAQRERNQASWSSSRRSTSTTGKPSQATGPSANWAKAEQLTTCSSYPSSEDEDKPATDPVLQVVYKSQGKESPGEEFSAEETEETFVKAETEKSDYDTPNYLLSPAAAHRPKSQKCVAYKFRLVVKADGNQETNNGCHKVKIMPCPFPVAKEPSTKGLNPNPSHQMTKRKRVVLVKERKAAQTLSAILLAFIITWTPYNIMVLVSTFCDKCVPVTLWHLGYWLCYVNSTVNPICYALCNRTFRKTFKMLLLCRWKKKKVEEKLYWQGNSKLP
How it was run: (§1)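 Membrane protein was 70 µg/mL for hm2, 50 µg/mL for hm4 and 25 µg/mL for hm5. Incubation was 120 min at room temperature in 25 mM sodium phosphate with 5 mM MgCl2, pH 7.4. GF/C filtration and scintillation counting followed; duplicates.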

[3] = Agonist activity at muscarinic M2 receptor in guinea pig atrium assessed as effect on inotropic activity; type: functional, Cavia porcellus, Cardiac atrium
How it was run: (§2)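 Left atria in PSS at 30 °C, paced via platinum electrodes (1 ms, 1 Hz, 5-10 V). Inotropic force recorded isometrically after 2 h equilibration. A cumulative APE reference curve was obtained, then cumulative agonist curves. Responses are expressed as % of the control maximal response.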

[4] = target: T2, Muscarinic acetylcholine receptor M1 (Homo sapiens, UniProt P11229); experiment: Displacement of [3H]NMS from human muscarinic M1 receptor expressed in CHO cells by liquid scintillation counter; type: cell-based
T2 sequence (P11229 whole entry): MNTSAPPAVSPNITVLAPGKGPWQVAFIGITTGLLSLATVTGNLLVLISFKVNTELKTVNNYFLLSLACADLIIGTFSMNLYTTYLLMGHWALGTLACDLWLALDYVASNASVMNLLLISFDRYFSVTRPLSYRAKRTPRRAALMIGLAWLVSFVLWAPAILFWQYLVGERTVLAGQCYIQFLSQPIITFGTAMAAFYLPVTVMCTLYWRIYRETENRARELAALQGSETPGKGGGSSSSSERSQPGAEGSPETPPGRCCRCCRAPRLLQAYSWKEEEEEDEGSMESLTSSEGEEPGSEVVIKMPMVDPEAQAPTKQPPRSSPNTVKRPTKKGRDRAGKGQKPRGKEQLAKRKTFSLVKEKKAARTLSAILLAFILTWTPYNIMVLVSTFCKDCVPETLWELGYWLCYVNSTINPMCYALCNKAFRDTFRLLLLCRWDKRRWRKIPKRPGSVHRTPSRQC

[5] = Antagonist activity at muscarinic M3 receptor in guinea pig ileum assessed as effect on tissue tension changes; type: functional, Cavia porcellus
How it was run: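 Guinea pig ileum with isotonic recording of tension changes and 30 min equilibration. Dose-response curves to arecaidine propargyl ester taken at 30 min intervals; the first is discarded and the second serves as control. Responses are expressed as % of the maximal control-curve response, with parallel tissues given only the reference agonist to check sensitivity.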

[6] = species on record: Cavia porcellus; experiment: Intrinsic activity at muscarinic M2 receptor in guinea pig atrium assessed as effect on inotropic activity relative to control; type: tissue-based; conditions: Cardiac atrium; how it was run: as §2
[7] = target: T3, Muscarinic acetylcholine receptor M4 (Homo sapiens, UniProt P08173); experiment: Displacement of [3H]NMS from human muscarinic M4 receptor expressed in CHO cells by liquid scintillation counter; type: cell-based; how it was run: as §1
T3 sequence (P08173 whole entry): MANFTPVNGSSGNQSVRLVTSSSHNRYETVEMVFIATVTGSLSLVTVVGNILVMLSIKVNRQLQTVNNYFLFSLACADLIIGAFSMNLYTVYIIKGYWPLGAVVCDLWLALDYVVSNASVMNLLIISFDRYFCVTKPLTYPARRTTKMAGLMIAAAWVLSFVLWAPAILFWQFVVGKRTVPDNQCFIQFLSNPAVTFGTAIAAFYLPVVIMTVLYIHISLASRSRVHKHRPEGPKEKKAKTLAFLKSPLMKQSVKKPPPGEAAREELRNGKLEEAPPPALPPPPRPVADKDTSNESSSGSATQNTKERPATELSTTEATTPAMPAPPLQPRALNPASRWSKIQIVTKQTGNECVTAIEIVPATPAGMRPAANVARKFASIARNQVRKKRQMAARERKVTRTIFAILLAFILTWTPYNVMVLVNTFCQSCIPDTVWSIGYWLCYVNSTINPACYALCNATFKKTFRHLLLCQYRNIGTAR

[8] = target: Muscarinic acetylcholine receptor M3 (Homo sapiens, UniProt P20309); experiment: Displacement of [3H]NMS from human muscarinic M3 receptor expressed in CHO cells by liquid scintillation counter; type: cell-based
[9] = target: T4, Muscarinic acetylcholine receptor M2 (Homo sapiens, UniProt P08172); experiment: Displacement of [3H]NMS from human muscarinic M2 receptor expressed in CHO cells by liquid scintillation counter; type: cell-based; how it was run: as §1
T4 sequence (P08172 whole entry): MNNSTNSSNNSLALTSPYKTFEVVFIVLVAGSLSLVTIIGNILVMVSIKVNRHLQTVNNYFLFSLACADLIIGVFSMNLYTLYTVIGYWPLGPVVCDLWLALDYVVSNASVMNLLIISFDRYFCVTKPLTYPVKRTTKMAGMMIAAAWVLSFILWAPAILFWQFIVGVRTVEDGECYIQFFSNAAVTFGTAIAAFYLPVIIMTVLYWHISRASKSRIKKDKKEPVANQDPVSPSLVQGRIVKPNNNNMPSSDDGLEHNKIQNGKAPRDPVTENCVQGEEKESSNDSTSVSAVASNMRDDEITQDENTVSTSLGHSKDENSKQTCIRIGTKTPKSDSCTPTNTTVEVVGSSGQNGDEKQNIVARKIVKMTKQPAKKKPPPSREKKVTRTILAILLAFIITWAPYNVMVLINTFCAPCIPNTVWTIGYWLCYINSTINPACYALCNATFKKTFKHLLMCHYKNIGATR

[10] = Antagonist activity at muscarinic M1/M4 receptor in New Zealanda white rabbit vas deferens assessed as effect on isometric tissue contraction; type: functional, Oryctolagus cuniculus
How it was run: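 Rabbit vas deferens bathed at 30 °C with 10^-6 M yohimbine and 10^-8 M tripitramine to block α2-adrenoceptors and M2 receptors. Electrically stimulated with square-wave pulses (0.1 ms, 2 Hz, 10-15 V) and equilibrated 1 h. Isometric contractions recorded during a cumulative dose-response curve to McN-A-343. Responses are expressed as % of maximal control-curve response, with parallel reference-agonist-only tissues run.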

[11] = Agonist activity at muscarinic M3 receptor in guinea pig ileum assessed as effect on tissue tension changes; type: functional, Cavia porcellus
How it was run: (§3)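 Ileum tension changes recorded isotonically after 30 min equilibration. APE curves were run at 30 min intervals; the first was discarded and the second was taken as control. Cumulative agonist curves followed, with responses expressed as % of the control maximum. Parallel reference-only tissues served as sensitivity checks.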

[12] = species on record: Oryctolagus cuniculus; experiment: Intrinsic activity at muscarinic M1/M4 receptor in New Zealanda white rabbit vas deferens assessed as effect on isometric tissue contraction relative to control; type: tissue-based
How it was run: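 Vas deferens in solution with 10^-6 M yohimbine and 10^-8 M tripitramine at 30 °C, field-stimulated (0.1 ms, 2 Hz, 10-15 V). Contractions recorded isometrically after 1 h equilibration. A cumulative McN-A-343 reference curve was built, then cumulative curves to the test agonist. Responses are expressed as % of the control curve's maximum. Parallel reference-only tissues served as sensitivity checks.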

[13] = species on record: Cavia porcellus; experiment: Intrinsic activity at muscarinic M1/M4 receptor in guinea pig lung assessed as effect on tissue contraction relative to control
[14] = species on record: Cavia porcellus; experiment: Intrinsic activity at muscarinic M3 receptor in guinea pig ileum assessed as effect on tissue tension changes relative to control; type: tissue-based; how it was run: as §3
[15] = Agonist activity at muscarinic M1/M4 receptor in guinea pig lung assessed as effect on tissue contraction; type: functional, Cavia porcellus

Sequence of Muscarinic acetylcholine receptor M3 (P20309 whole entry): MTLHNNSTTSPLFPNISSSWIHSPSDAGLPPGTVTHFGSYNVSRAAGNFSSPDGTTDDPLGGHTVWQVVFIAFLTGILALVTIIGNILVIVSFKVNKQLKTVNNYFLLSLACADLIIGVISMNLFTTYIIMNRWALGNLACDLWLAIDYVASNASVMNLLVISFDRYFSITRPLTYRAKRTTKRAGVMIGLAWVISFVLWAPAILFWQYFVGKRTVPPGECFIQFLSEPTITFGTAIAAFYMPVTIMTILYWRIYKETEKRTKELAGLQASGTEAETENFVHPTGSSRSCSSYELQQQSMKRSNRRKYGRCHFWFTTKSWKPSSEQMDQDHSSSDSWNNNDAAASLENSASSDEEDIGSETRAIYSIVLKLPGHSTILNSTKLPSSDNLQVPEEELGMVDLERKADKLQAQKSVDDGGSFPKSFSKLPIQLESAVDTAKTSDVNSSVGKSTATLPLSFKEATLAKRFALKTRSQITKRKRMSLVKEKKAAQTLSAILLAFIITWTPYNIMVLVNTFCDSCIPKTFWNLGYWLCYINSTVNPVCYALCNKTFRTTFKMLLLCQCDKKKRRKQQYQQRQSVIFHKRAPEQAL

| Structure (SMILES) | pKb [1] | Ki [2] [µM] | pD2 [3] | Ki [4] [µM] | pKb [5] | Intrinsic activity [6] | Ki [7] [µM] | Ki [8] [µM] | Ki [9] [µM] | pKb [10] | pD2 [11] | Intrinsic activity [12] | Intrinsic activity [13] | Intrinsic activity [14] | pD2 [15] |
| --- | --- | --- | --- | --- | --- | --- | --- | --- | --- | --- | --- | --- | --- | --- | --- |
| Cc1ccc(C2CCCN2C)o1 (racemic) | <5 | 21.9 | 6.31 | 26.9 | <5 | 0.37 | 24.5 | 22.9 | 14.5 |  |  |  |  |  |  |
| Cc1ccc([C@@H]2CCCN2C)o1 | <5 | 39.8 | 6.6 | 36.3 | <5 | 0.47 | 47.9 | 33.1 | 15.8 | <5 |  |  |  |  |  |
| Cc1ccc([C@@H]2CCC[N+]2(C)C)o1.[I-] | 5.96 | 3.63 | 7.49 | 5.62 | 7.82 | 0.42 | 5.13 | 2.69 | 1.66 | 5.9 |  |  |  |  |  |
| CN1CCCC1c1ccco1 (racemic) |  | 44.7 | 7.25 | 33.1 |  | 0.4 | 69.2 | 44.7 | 41.7 |  | 5.7 | 0.22 | 0.25 | 0.35 | 6.87 |
